High-throughput results deposited in PubChem by several laboratories.
Rows were chosen to be rich in hits. Some 2.5% of all compounds tested hit in one or more screens of this group.
SR-BI uptake up – enhances SR-BI lipid uptake from DiI-HDL; CHO ldlA[mSR-BI] cells, DiI-HDL uptake fluorescence, 3 h; 100 = double the neutral-control signal; activation, % at 12.5 µM; actives 0.096% (n = 320,000);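 active = mean replicate activation of at least 60% and every replicate at or above 60%; inconclusive = mean or all-replicate condition met, but not both; inactive = mean below 60% and not all replicates reaching 60%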;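 note: 0% = median plate neutral-control signal and 100% = twice that signal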
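Material: SR-BI-overexpressing, LDLR-lacking CHO cells | Dosing: Single compound concentration, delivered by pin transfer | Probe or stimulus: Labelled HDL, 10 µg/mL | Signal: Bottom-read cell fluorescence after medium removal, ex 550/em 595 nm | Schedule: 3 h, 37 °C | Evaluation: HDL uptake via cellular fluorescence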
SR-BI HDL uptake – mouse SR-BI HDL lipid transfer inhibition; ldlA[mSR-BI] CHO cells, DiI-HDL uptake fluorescence, 3 h; Q61009; AID 488896; inhibition, % at 12.5 µM; actives 0.96% (n = 320,000);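 active = mean replicate inhibition of at least 70% and a set share of replicates each scoring 70 or more; inconclusive = meets just one of the two criteria; inactive = fails both criteria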;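 note: 0% = median of neutral control wells and 100% = median of positive control wells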
Target sequence (Q61009 whole entry, looked up): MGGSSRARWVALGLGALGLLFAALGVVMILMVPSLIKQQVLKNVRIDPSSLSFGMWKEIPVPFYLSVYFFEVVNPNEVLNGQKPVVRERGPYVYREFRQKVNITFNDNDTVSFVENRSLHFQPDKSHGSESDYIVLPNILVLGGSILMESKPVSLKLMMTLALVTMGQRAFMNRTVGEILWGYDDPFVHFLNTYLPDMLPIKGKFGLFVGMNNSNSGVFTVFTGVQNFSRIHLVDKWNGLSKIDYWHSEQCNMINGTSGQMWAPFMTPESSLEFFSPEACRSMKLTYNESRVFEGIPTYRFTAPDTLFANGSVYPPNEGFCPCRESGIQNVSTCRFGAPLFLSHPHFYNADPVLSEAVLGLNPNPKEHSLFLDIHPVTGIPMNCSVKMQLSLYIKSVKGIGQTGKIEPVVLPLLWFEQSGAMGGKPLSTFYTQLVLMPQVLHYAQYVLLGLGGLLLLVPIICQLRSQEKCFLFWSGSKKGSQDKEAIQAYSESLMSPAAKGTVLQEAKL
Vif imaging – inhibitors of HIV Vif; HEK293T cells, Vif self-association by quenched fluorescence, imaging, 24 h; inhibition, % at 7.49 µM; actives 0.35% (n = 340,000); AID 602346; in the data active = inhibition above about 50%, passing the limit was not always enough; inconclusive = no clear call, values can overlap the other calls; inactive = below about 31%
SMARCA2 activ – increases SMARCA2 function in MMTV reporter cells; actives 1% (n = 370,000); activation, % at 9.1 µM; MG213 cells, MMTV-luciferase reporter, dexamethasone, overnight; AID 652017; in the data active = activation above about 7.8%;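 note: 0% = vehicle wells and 100% = reference activator wells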
H9c2 TAG inh – triacylglycerol accumulation inhibition; actives 0.66% (n = 230,000); AID 651582; H9c2 cells, Nile Red lipid (TAG) fluorescence; cells loaded with 200 µM oleic acid; inhibition, % at 12.5 µM;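 active = pattern-corrected inhibition of lipid staining of at least 50% with the nuclear-stain viability signal not falling by more than 50%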;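 note: 0% = DMSO wells and 100% = triacsin C control wells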
Active calls of the source: *; i = inactive; u = inconclusive; x = not tested or not shown; ! = not active in a repeat.

SMILES	SR-BI uptake up	SR-BI HDL uptake	Vif imaging	SMARCA2 activ	H9c2 TAG inh
Oc1c(Cl)cc(Cl)cc1C1=NNC(c2ccc(Cl)cc2)C1 (stereo unspecified)	-84	84*	4	x	-5
O=C1/C(=C/c2ccco2)CCC1C1CCCC1 (stereo unspecified)	x	x	-11	-1	5
COc1ccc(/C=C(/C#N)C(=O)Nc2ccc(C)cc2C)cc1C(=O)O	66*	-66	-1	-1	1
Cn1c(=O)c2ccccc2n(C)c1=O	x	x	x	-1	x
CN=c1scc(C)n1/N=C/c1cc(Br)c(O)c(Br)c1	13	-13	-6	5	-14
CCOc1ccc(CCNC(=O)c2ccc(Cl)c(S(=O)(=O)N3CCOCC3)c2)cc1OCC	-73	73*	-5	-3	28
O=C(N/N=C/c1cc([N+](=O)[O-])ccc1O)C1CCCCC1	-87	87*	-1	-2	15
COc1cccc2sc(Nc3nnc(-c4ccc(F)cc4)o3)nc12	x	x	x	4	11
CCOc1ccc(-n2c(SCC(=O)Nc3cccc4ccccc34)nnc2-c2cccs2)cc1	x	x	x	-5	x
COc1ccc(Nc2nnc(-c3ccc(N4CCOCC4)c([N+](=O)[O-])c3)c3ccccc23)cc1	-79	79*	-10	-5	x
COc1cc2c(cc1OC)[C@@]1(c3ccccc3)CCCC[C@H]1[C@@H]2NC(=O)C(F)(F)F	x	x	x	-3	x
CCN(CC)CCCNC(=O)CSc1nc(-c2ccc(F)cc2)cc(C(F)(F)F)n1	-86	86*	-2	2	11
CC(=NNc1nc2ccccc2s1)c1ccncn1	-5	5	-9	-4	64*
COc1ccc(NC(=O)/C(Cl)=C(/Cl)S(=O)Cc2ccc(Cl)cc2)cn1 (stereo unspecified)	-27	27	u	-8	88*
COc1cccc(Nc2nc(-c3ccc4c(c3)OCCO4)cs2)c1	-91	91*	1	4	5
COc1ccc(-c2csc(Nc3ncccc3C)n2)cc1OC	-72	72*	-14	5	x
COc1ccc(-c2csc(NC(=O)CCn3cnc4ccccc4c3=O)n2)cc1OC	-75	75*	15	-2	x
CC(C)CN1C(=O)C(=O)N(CC(=O)c2ccc3c(c2)OCO3)C1=O	-9	9	147*	-2	2
COc1ccc(Nc2nc(N(C)c3ccccc3)nc(N)c2[N+](=O)[O-])cc1	138*	-138	1	6	x
O=[N+]([O-])c1cccc(S(=O)(=O)NC2CC3CCC2C3)c1 (stereo unspecified)	4	-4	-2	-3	-2
O=C(Nc1nc2ncccn2c1-c1ccccc1)C1CC1	x	x	x	-1	x
CCN1CCCC1CNC(=O)c1cc2c(-c3ccc(Cl)cc3)nn(C)c2s1 (stereo unspecified)	-57	57	-7	x	53*
C/C(=N\NC(=O)c1ccc(NS(=O)(=O)c2cccs2)cc1)c1cccs1	-6	6	19	-4	-4
C/C(=N\Nc1cc(C)nc(-c2ccccc2O)n1)c1ccccc1	-55	55	6	0	20
COc1ccc(-c2oc3ccc(-c4ccc(OC)nc4)cc3c2C#CC2(O)CCCCC2)cc1	-85	85*	-2	1	0
SMILES	SR-BI uptake up	SR-BI HDL uptake	Vif imaging	SMARCA2 activ	H9c2 TAG inh
CCCCNC(=S)N/N=C/c1cccc(OCC)c1O	-3	3	3	0	-5
CCCCS(=O)(=O)/C=C\C=C/S(=O)(=O)CCCC	-5	5	1	x	88*
CN(C)CC/C=C1/c2ccccc2CS(=O)(=O)c2ccccc21	9	-9	85*	2	9
COc1ccc(-c2cnc3c(-c4ccc(F)cc4)cnn3c2N)cc1	-95	95*	2	6	x
COC(=O)c1cc2c(c3c4cc(C)ccc4n(S(=O)(=O)c4ccccc4)c13)C(=O)N(Cc1ccc(C(F)(F)F)cc1)C2	x	x	x	-3	x
CCN1C(=O)C(=Cc2cccc(OC)c2Oc2ccc([N+](=O)[O-])cc2[N+](=O)[O-])SC1=S	-75	75*	0	-1	x
COc1cc(C(=O)N/N=C/c2sccc2C)cc(OC)c1OC	-59	59	75*	2	45
C=C(C)CSc1nnc(-c2cc(-c3ccc(OC)cc3)n[nH]2)n1N	x	x	x	-5	x
COc1cccc2c1[C@H](/C=C/c1ccccc1)[C@@H]([C@H](O)CO)OC2	x	x	x	-2	x
Cc1cc(C)c2c(CN3CCN(c4ccccc4)CC3)cc(=O)oc2c1	x	x	x	4	x
COc1ccc2nc(NCc3ccccc3)[nH]c2c1	-8	8	4	2	x
COC(=O)c1cc(S(=O)(=O)N2CCN(C(C)=O)CC2)cn1C	x	x	x	-5	x
COc1cccc(/C=N/NC(=O)CN(C2=NS(=O)(=O)c3ccccc32)c2ccccc2)c1	16	-16	-10	0	-8
Cc1nc2ccc(S(=O)(=O)CCC(=O)NCc3ccc(Cl)cc3)cc2s1	x	x	7	-3	-9
Cc1[nH]n(-c2ccccc2)c(=O)c1N=Nc1cccc([N+](=O)[O-])c1	-43	43	-5	-3	35
COc1cccc(C=NNC(=O)c2ccncc2)c1O	-31	31	27	-4	39
COc1ccc(OC)c(Cc2nnc(CCC(=O)N3CCN(C4CCCC4)CC3)o2)c1	10	-10	7	7.8*	-6
Cc1nc2ccc(C(=O)N/N=C/c3ccccc3O)cc2[nH]1	-68	68	1	1	x
CCC(=O)N1CCN(c2ccccc2NC(=S)NC(=O)c2cccc([N+](=O)[O-])c2)CC1	-70	70*	-5	2	6
CCn1c(SCC(=O)Nc2cc(C)on2)nnc1-c1ccc(OC)cc1	-16	16	50*	0	18
C=CC[C@]1(c2ccccc2)C(=O)N2C[C@H]3CON(C)[C@H]3C[C@H]2c2ccccc21	x	x	x	-1	x
O=C(Nc1cccs1)OC1CC2CC1[C@H]1CCCCN1C2 (stereo partly specified)	x	x	x	-2	x
O=C/C=C/c1c(-c2ccccc2)cc2oc3ccccc3cc1-2	-100	100*	-4	1	x
Cc1cc(C)c2nc(NNC(=O)c3ccc(S(=O)(=O)N4CCCCC4)cc3)sc2c1	-76	76*	-8	-2	5
